pIC50: −log10 of the molar value. Activity calls are given as the source filed them. The rule behind the calls is not given here.
Columns and labels:
[1] = biological target: Keap1/Nrf2 (Homo sapiens, UniProt Q14145)
[2] = tested on: RAW264.7; test: Antioxidant activity in mouse RAW264.7 cells assessed as inhibition of LPS-induced ROS generation at 10 uM measured after 12 hrs by CH2DCF-DA staining based fluorescence microscopic analysis; type: functional, cell-based
Outline: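 RAW 264.7 cells were pretreated with LPS 1 µg/mL for 6 h, then given compound for 12 h. Cells were washed with PBS and stained with 10 µM c-H2DCF-DA for 20 min at 37 °C in the dark. ROS was imaged by live-cell fluorescence microscopy and quantified as mean fluorescence intensity. n = 3 independent observations, mean ± SEM.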

[3] = tested on: RAW264.7; test: Antioxidant activity in LPS-induced mouse RAW264.7 cells assessed as restoration of SOD activity at 10 uM […]; type: functional, cell-based
[4] = tested on: RAW264.7; test: Antioxidant activity in LPS-induced mouse RAW264.7 cells assessed as restoration of GSH-Px activity at 10 uM measured after 12 hrs; type: functional, cell-based
Outline: (§1)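 RAW 264.7 cells were pretreated with LPS 1 µg/mL for 6 h, then exposed to compound (1 or 10 µM) for a further 12 h. SOD activity (WST-8 kit), GSH-Px activity, MPO activity and the GSH/GSSG ratio were measured with commercial kits per the manufacturer's protocols. Data are mean ± SEM, n = 3 independent observations, one-way ANOVA.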

[5] = tested on: RAW264.7; test: Antioxidant activity in LPS-induced mouse RAW264.7 cells assessed as restoration of GSH to GSSG ratio at 10 uM measured after 12 hrs; type: functional, cell-based
Outline: as §1

[6] = tested on: RAW264.7; test: Antioxidant activity in mouse RAW264.7 cells assessed as reversal in LPS-induced increase of MPO activity measured after 12 hrs; type: functional, cell-based
Outline: as §1

[7] = Half life in CD-1 rat liver microsomes preincubated for 5 mins followed by NADPH addition and measured after 45 mins by LC-MS/MS analysis; type: ADME, Microsome; conditions: time 50 min
Outline: (§2)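 CD-1 male rat liver microsomes in PBS were shaken 10 min at 37 °C, then DMSO compound solution (0.1 mM) was added. Plates were preincubated 5 min at 37 °C before NADPH was added to start the reaction; the 0-min samples were quenched with acetonitrile first. Ice-cold acetonitrile stopped reactions at 5, 15, 30 and 45 min. Clozapine was the reference; supernatants were analysed by LC-MS/MS.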

[8] = Intrinsic clearance in CD-1 rat liver microsomes preincubated for 5 mins followed by NADPH addition and measured after 45 mins by LC-MS/MS analysis; type: ADME, Microsome; conditions: time 50 min
Outline: as §2

[9] = Hepatic clearance in CD-1 rat liver microsomes preincubated for 5 mins followed by NADPH addition and measured after 45 mins by LC-MS/MS analysis; type: ADME, Microsome
Outline: as §2

[10] = biological target: T1, Cytochrome P450 1A2 (Homo sapiens, UniProt P05177); test: Inhibition of CYP1A2 in human liver microsomes preincubated for 10 mins followed by NADPH addition by LC-MS/MS analysis; type: ADME
T1 sequence (P05177 whole entry): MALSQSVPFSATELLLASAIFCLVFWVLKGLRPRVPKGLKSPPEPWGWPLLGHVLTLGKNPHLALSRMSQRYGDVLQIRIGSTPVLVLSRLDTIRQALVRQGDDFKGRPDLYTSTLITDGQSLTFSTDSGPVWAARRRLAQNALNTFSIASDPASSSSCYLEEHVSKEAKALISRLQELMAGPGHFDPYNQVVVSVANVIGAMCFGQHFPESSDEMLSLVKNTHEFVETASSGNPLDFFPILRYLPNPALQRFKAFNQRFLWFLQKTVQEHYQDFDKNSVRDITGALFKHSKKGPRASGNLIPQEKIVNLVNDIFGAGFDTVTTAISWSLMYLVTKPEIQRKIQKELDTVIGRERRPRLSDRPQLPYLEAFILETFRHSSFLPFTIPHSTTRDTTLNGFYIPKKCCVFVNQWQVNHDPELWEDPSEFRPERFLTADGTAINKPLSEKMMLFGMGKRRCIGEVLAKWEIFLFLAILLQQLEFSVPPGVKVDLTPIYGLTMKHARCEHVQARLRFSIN

[11] = biological target: Cytochrome P450 2C9 (Homo sapiens, UniProt P11712); test: Inhibition of CYP2C9 in human liver microsomes preincubated for 10 mins followed by NADPH addition by LC-MS/MS analysis; type: ADME
[12] = biological target: Cytochrome P450 2C19 (Homo sapiens, UniProt P33261); test: Inhibition of CYP2C19 in human liver microsomes preincubated for 10 mins followed by NADPH addition by LC-MS/MS analysis; type: ADME
[13] = biological target: Cytochrome P450 2D6 (Homo sapiens, UniProt P10635); test: Inhibition of CYP2D6 in human liver microsomes preincubated for 10 mins followed by NADPH addition by LC-MS/MS analysis; type: ADME
[14] = biological target: Cytochrome P450 3A4 (Homo sapiens, UniProt P08684); test: Inhibition of CYP3A4 in human liver microsomes preincubated for 10 mins followed by NADPH addition by LC-MS/MS analysis; type: ADME
[15] = AUC (0 to t) in Sprague-Dawley rat at 1 mg/kg, iv by LC-MS/MS analysis; type: ADME, organism-based; conditions: in vivo
[16] = AUC (0 to infinity) in Sprague-Dawley rat at 1 mg/kg, iv by LC-MS/MS analysis; type: ADME, organism-based; design: dose 1 mg/kg, route intravenous, time infinity; conditions: in vivo
[17] = Half life in Sprague-Dawley rat at 1 mg/kg, iv by LC-MS/MS analysis; type: ADME, organism-based; conditions: in vivo
Outline: (§3)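 Six male SD rats (180–220 g) received 1 mg/kg IV in normal saline with cosolvent. Plasma was obtained by centrifugation at 4 °C and 2000 rpm for 10 min, stored near −80 °C, and analysed by LC-MS/MS.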

[18] = Cmax in Sprague-Dawley rat at 1 mg/kg, iv by LC-MS/MS analysis; type: ADME, organism-based; design: route intravenous, dose 1 mg/kg; conditions: in vivo
Outline: as §3

[19] = Apparent volume of distribution during terminal phase in Sprague-Dawley rat at 1 mg/kg, iv by LC-MS/MS analysis; type: ADME, organism-based; conditions: in vivo
Outline: as §3

[20] = tested on: Mus musculus; test: Antiinflammatory activity in ip dosed LPS-induced C57BL/6 mouse model assessed as reduction in IFNgamma production treated for 3 days measured 24 hrs post last dose by ELISA; type: functional, organism-based; conditions: time 4.0 day
Outline: (§4)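 Female C57BL/6 mice (20 ± 2 g) got LPS 300 µg/kg IP, then 4 h later IP test compound (500 µL) daily for 3 days. Groups were saline control (n=3), LPS (n=8), LPS + 10 or 40 mg/kg (n=8 each) and LPS + dexamethasone 10 mg/kg IP (n=8). Sera were taken 24 h after the last dose, and IFN-γ, IL-1β, IL-6 and TNF-α were measured by ELISA kits.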

[21] = tested on: Mus musculus; test: Antiinflammatory activity in ip dosed LPS-induced C57BL/6 mouse model assessed as reduction in IL1beta production treated for 3 days measured 24 hrs post last dose by ELISA; type: functional, organism-based; conditions: time 4.0 day
Outline: as §4

[22] = tested on: Mus musculus; test: Antiinflammatory activity in ip dosed LPS-induced C57BL/6 mouse model assessed as reduction in IL6 production treated for 3 days measured 24 hrs post last dose by ELISA; type: functional, organism-based; conditions: time 4.0 day
Outline: as §4

[23] = tested on: Mus musculus; test: Antiinflammatory activity in ip dosed LPS-induced C57BL/6 mouse model assessed as reduction in TNFalpha production treated for 3 days measured 24 hrs post last dose by ELISA; type: functional, organism-based; conditions: time 4.0 day
Outline: as §4

[24] = tested on: Mus musculus; test: Antiinflammatory activity in LPS-induced C57BL/6 mouse model assessed as reduction in IFNgamma production at 10 mg/kg, ip treated for 3 days measured 24 hrs post last dose by ELISA; type: functional, organism-based; conditions: time 4.0 day
Outline: as §4

[25] = tested on: Mus musculus; test: Antiinflammatory activity in LPS-induced C57BL/6 mouse model assessed as reduction in IL1beta production at 10 mg/kg, ip treated for 3 days measured 24 hrs post last dose by ELISA; type: functional, organism-based; conditions: time 4.0 day
Outline: as §4

[26] = tested on: Mus musculus; test: Antiinflammatory activity in LPS-induced C57BL/6 mouse model assessed as reduction in IL6 production at 10 mg/kg, ip treated for 3 days measured 24 hrs post last dose by ELISA; type: functional, organism-based; conditions: time 4.0 day
Outline: as §4

[27] = tested on: Mus musculus; test: Antiinflammatory activity in LPS-induced C57BL/6 mouse model assessed as reduction in TNFalpha production at 10 mg/kg, ip treated for 3 days measured 24 hrs post last dose by ELISA; type: functional, organism-based; conditions: time 4.0 day
Outline: as §4

Sequence of Keap1/Nrf2 (Q16236 whole entry): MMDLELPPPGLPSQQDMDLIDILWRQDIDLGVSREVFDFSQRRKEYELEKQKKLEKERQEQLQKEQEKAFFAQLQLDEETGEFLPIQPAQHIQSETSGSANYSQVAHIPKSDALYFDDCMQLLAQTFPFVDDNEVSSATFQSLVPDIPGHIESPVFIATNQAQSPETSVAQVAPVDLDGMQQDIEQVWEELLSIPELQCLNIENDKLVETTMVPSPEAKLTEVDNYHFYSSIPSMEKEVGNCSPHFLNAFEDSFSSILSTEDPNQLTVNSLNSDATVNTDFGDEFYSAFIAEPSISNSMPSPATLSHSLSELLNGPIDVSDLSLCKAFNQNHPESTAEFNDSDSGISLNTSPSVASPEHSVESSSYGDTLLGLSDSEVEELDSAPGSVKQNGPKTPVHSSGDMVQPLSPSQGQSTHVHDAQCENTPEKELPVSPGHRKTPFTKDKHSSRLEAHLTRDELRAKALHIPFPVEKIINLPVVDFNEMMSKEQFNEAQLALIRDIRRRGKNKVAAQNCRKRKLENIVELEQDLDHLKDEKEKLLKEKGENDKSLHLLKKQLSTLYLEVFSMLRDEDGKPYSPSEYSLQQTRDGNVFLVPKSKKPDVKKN
Sequence of Keap1/Nrf2 (Q14145 whole entry): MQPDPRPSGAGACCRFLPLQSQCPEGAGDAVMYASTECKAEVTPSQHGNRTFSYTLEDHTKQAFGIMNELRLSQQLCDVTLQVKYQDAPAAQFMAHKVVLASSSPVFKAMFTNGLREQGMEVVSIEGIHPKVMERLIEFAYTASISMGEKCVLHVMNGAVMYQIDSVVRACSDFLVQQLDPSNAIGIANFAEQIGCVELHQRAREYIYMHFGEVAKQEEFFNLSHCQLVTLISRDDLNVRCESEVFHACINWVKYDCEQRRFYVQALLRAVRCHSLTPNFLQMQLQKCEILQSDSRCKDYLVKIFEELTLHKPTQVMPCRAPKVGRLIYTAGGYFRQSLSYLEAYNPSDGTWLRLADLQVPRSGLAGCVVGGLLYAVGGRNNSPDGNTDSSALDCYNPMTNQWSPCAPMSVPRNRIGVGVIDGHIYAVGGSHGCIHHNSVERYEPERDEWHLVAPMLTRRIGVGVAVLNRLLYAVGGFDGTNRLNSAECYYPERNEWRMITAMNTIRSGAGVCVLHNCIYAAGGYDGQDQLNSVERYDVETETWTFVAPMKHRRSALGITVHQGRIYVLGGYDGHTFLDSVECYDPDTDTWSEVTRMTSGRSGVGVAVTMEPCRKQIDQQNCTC
Sequence of Cytochrome P450 2C9 (P11712 whole entry): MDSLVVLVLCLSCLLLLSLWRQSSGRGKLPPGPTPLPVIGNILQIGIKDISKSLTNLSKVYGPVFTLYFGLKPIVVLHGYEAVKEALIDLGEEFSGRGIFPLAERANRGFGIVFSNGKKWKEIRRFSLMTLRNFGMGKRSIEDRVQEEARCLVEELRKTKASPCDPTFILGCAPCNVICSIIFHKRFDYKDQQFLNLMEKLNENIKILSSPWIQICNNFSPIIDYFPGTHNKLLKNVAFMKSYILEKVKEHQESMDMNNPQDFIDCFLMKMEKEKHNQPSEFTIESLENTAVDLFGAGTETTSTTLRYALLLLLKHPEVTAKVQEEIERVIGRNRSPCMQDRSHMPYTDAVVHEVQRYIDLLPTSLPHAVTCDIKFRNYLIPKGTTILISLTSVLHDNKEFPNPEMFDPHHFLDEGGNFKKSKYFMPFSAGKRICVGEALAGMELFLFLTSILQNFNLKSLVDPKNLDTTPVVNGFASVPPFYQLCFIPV
Sequence of Cytochrome P450 2C19 (P33261 whole entry): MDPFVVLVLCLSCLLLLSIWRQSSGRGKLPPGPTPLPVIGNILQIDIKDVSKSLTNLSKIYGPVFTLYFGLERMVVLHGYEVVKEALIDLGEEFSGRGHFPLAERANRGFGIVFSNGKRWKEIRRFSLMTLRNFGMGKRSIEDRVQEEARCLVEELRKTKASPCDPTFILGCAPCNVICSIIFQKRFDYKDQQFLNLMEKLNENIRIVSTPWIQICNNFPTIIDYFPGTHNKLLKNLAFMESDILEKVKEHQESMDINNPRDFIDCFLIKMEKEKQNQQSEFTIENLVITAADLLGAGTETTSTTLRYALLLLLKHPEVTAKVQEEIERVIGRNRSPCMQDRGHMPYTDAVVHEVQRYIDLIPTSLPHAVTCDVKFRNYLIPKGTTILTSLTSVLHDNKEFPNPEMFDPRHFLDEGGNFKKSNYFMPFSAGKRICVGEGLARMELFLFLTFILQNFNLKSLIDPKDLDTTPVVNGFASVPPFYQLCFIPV
Sequence of Cytochrome P450 3A4 (P08684 whole entry): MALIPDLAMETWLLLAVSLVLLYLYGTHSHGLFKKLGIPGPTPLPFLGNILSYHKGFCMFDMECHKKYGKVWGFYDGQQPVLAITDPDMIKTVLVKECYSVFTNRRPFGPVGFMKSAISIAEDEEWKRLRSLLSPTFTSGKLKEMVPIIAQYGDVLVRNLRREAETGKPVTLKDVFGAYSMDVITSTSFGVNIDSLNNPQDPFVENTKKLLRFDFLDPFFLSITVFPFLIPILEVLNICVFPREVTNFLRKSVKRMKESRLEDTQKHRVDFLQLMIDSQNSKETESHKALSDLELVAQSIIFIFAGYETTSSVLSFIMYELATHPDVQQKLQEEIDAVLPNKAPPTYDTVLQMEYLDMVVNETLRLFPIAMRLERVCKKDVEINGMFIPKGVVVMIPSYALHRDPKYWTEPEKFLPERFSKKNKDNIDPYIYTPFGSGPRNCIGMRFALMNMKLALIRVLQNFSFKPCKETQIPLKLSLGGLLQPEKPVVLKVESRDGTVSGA
Sequence of Cytochrome P450 2D6 (P10635 whole entry): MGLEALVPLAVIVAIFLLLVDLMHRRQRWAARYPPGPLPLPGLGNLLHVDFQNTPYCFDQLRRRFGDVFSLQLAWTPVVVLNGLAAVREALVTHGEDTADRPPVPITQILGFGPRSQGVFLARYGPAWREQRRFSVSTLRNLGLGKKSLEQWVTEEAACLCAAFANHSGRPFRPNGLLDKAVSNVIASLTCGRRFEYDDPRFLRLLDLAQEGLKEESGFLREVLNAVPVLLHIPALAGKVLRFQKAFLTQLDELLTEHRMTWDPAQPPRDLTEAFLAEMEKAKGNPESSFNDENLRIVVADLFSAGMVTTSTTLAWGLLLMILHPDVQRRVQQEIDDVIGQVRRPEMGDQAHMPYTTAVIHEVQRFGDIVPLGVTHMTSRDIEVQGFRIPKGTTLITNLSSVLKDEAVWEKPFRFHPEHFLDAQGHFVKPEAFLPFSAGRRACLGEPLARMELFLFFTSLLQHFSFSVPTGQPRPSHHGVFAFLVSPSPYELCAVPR

## Cc1cc(C)c(S(=O)(=O)N(CC(=O)O)c2ccc(OC(C(=O)O)c3ccc(C(C)(C)C)cc3)c3ccccc23)c(C)c1 (configuration not stated)
[1]
  pIC50: 4.72

## O=C(O)CN(c1ccc(OC(C(=O)O)c2ccccc2)c2ccccc12)S(=O)(=O)c1ccc(Br)cc1 (configuration not stated)
[1]
  pIC50: 5.53

## Cc1cc(C)c(S(=O)(=O)N(CC(=O)O)c2ccc(OC(C(=O)O)c3ccc(OC(C)C)cc3)c3ccccc23)c(C)c1 (configuration not stated)
[1]
  pIC50: 6.30

## Cc1cc(C)c(S(=O)(=O)N(CC(=O)O)c2ccc(OC(C(=O)O)c3ccc(O)cc3)c3ccccc23)c(C)c1 (configuration not stated)
[1]
  pIC50: 6.80

## Cc1cc(C)c(S(=O)(=O)N(CC(=O)O)c2ccc(OC(C(=O)O)c3ccc(Cl)cc3)c3ccccc23)c(C)c1 (configuration not stated)
[1]
  pIC50: 6.72

## Cc1cc(C)c(S(=O)(=O)N(CC(=O)O)c2ccc(OC(C(=O)O)c3ccc(C(F)(F)F)cc3)c3ccccc23)c(C)c1 (configuration not stated)
[1]
  pIC50: 5.92

## O=C(O)CN(c1ccc(OC(C(=O)O)c2ccccc2)c2ccccc12)S(=O)(=O)c1ccc(OC(F)(F)F)cc1 (configuration not stated)
[1]
  pIC50: 5.23

## CC(=O)Nc1ccc(C(Oc2ccc(N(CC(=O)O)S(=O)(=O)c3c(C)cc(C)cc3C)c3ccccc23)C(=O)O)cc1 (configuration not stated)
[1]
  pIC50: 6.01

## Cc1cc(C)c(S(=O)(=O)N(CC(=O)O)c2ccc(OC(C(=O)O)c3ccc(Br)cc3)c3ccccc23)c(C)c1 (configuration not stated)
[1]
  pIC50: 6.37

## COc1ccc(C(Oc2ccc(N(CC(=O)O)S(=O)(=O)c3c(C)cc(C)cc3C)c3ccccc23)C(=O)O)cc1 (configuration not stated)
[2]
  inhibition: Dose-dependent effect
[3]
  Activity: Active
[4]
  Activity: Active
[5]
  Activity: Active
[6]
  Activity: Dose-dependent effect
[7]
  half-life at […]: 10.5 h
[8]
  CLint at […]: 1.57 µL/min/mg
[9]
  CLhep predicted at […]: 2.69 mL/min/kg
[10]
  pIC50: < 5.00
[11]
  pIC50: < 5.00
[12]
  pIC50: < 5.00
[13]
  pIC50: < 5.00
[14]
  pIC50: < 5.00
[15]
  AUC(0-t): 2550 ng·h/mL
[16]
  AUC: 2649 ng·h/mL
[17]
  t1/2: 1.72 h
[18]
  Cmax: 15100 ng/mL
[19]
  Vz/F: 0.953 L/kg
[20]
  Activity: Dose-dependent effect
[21]
  Activity: Dose-dependent effect
[22]
  Activity: Dose-dependent effect
[23]
  Activity: Dose-dependent effect

## O=C(O)CN(c1ccc(OC(C(=O)O)c2ccccc2)c2ccccc12)S(=O)(=O)c1ccc(Cl)cc1 (configuration not stated)
[1]
  pIC50: 5.12

## O=C(O)CN(c1ccc(OC(C(=O)O)c2ccccc2)c2ccccc12)S(=O)(=O)c1cccc2ccccc12 (configuration not stated)
[1]
  pIC50: 6.11

## Cc1cc(C)c(S(=O)(=O)N(CC(=O)O)c2ccc(OC(C(=O)O)c3ccc(F)cc3)c3ccccc23)c(C)c1 (configuration not stated)
[1]
  pIC50: 6.77

## Cc1ccc(S(=O)(=O)N(CC(=O)O)c2ccc(OC(C(=O)O)c3ccccc3)c3ccccc23)cc1 (configuration not stated)
[1]
  pIC50: 5.57

## NC(=O)c1ccc(S(=O)(=O)N(CC(=O)O)c2ccc(OC(C(=O)O)c3ccccc3)c3ccccc23)cc1 (configuration not stated)
[1]
  pIC50: 5.57

## O=C(O)CN(c1ccc(OC(C(=O)O)c2ccccc2)c2ccccc12)S(=O)(=O)c1ccccc1 (configuration not stated)
[1]
  pIC50: 4.75

## C[C@@H]1C[C@H]2[C@@H]3CCC4=CC(=O)C=C[C@]4(C)[C@@]3(F)[C@@H](O)C[C@]2(C)[C@@]1(O)C(=O)CO
[24]
  Activity: Active
[25]
  Activity: Active
[26]
  Activity: Active
[27]
  Activity: Active

## CCOc1ccc(C(Oc2ccc(N(CC(=O)O)S(=O)(=O)c3c(C)cc(C)cc3C)c3ccccc23)C(=O)O)cc1 (configuration not stated)
[1]
  pIC50: 6.82
